# Laboratory results: ChEMBL document CHEMBL5257020, “Discovery of a 9-mer Cationic Peptide (LTX-315) as a Potential First in Class Oncolytic Peptide” (J Med Chem, 2016)
# Where a SMILES comes first, the peptide text is derived from it. [ ]: non-standard residue; d: D form. ξ: configuration not given here. ξDip = NC(C(=O)O)C(c1ccccc1)c1ccccc1
# Tests used:
# [1] = Hemolytic activity in human red blood cells incubated for 1 hr by spectrophotometric microtiter plate reader method; format: toxicity, cell-based, Erythrocyte
# [2] = Stability in pooled and cryopreserved human hepatocytes assessed as intrinsic clearance measured per 10^6 cells at 1 uM measured for 90 mins by LC-MS/MS analysis; format: ADME, cell-based, Hepatocyte; conditions: read-out: CLH
# Summary of the method: (§1)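 Pooled cryopreserved hepatocytes at 0.5 million cells/mL, incubated at about 37 °C with 1 μM initial peptide. Supernatant after centrifugation analysed by LC–MS/MS (MRM) using a D-Trp7,9,10-substance P internal standard. Peak height was referenced to time zero, and t1/2 = −0.693/slope of ln concentration vs time. Clint = 0.693/t1/2 × Vinc per million cells. Testosterone, midazolam and 4-methylumbelliferone were the positive controls. Duplicates; mean of two experiments.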
# [3] = Stability in pooled and cryopreserved rat hepatocytes assessed as intrinsic clearance measured per 10^6 cells at 1 uM measured for 90 mins by LC-MS/MS analysis; format: ADME, cell-based, Hepatocyte; conditions: read-out: CLH; summary of the method: as §1
# [4] = Drug recovery in human plasma incubated for 20 hrs in presence of serine protease inhibitor AEBSF (reference value: 176 ng/ml); format: ADME, cell-free
# [5] = Protein binding in Beagle dog plasma assessed as bound fraction at 200 to 1000 ng/ml incubated for 20 hrs in presence of AEBSF by LC-MS/MS analysis; format: ADME, cell-free, Canis lupus familiaris; conditions: dose 200-1000 ng/ml, read-out: PPB
# Summary of the method: (§2)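 Pooled plasma (human volunteers; Han Wistar rat; Beagle dog) containing AEBSF 1 mg/mL. Spiked to 200, 500 or 1000 ng/mL final, in duplicate. Ultracentrifuged 45 000 rpm, 37 °C, 20 h. Supernatant quantified by LC–MS/MS. % bound = [(C − CS)/C] × 100. Values are upper limits because of residual degradation.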
# [6] = Protein binding in human plasma assessed as bound fraction at 200 to 1000 ng/ml incubated for 20 hrs in presence of AEBSF by LC-MS/MS analysis; format: ADME, cell-free; conditions: dose 200-1000 ng/ml, read-out: PPB; summary of the method: as §2
# [7] = Protein binding in Han Wistar rat plasma assessed as bound fraction at 200 to 1000 ng/ml incubated for 20 hrs in presence of AEBSF by LC-MS/MS analysis; format: ADME, cell-free; conditions: dose 200-1000 ng/ml, read-out: PPB; summary of the method: as §2
# [8] = Half life in human plasma measured by RP-HPLC analysis; format: ADME, cell-free
# [9] = Ratio of drug concentration in rat blood to plasma measured after 60 mins by LC-MS/MS analysis; format: ADME, cell-free
# Summary of the method: (§3)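 Pooled fresh whole blood (≥3 male and 3 female human, beagle dog or rat donors) spiked to 200 ng/mL. Incubated ~37 °C on rotary mixer over 0–120 min. Hematocrit determined. Blood and plasma analysed by LC–MS/MS. Blood/plasma ratio = Cb/C. Cell association = {[C(1 − H)]/Cb} × 100. Values at 60 min, mean of two independent measurements.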
# [10] = Ratio of drug concentration in Beagle dog blood to plasma measured after 60 mins by LC-MS/MS analysis; format: ADME, cell-free, Canis lupus familiaris; summary of the method: as §3
# [11] = Ratio of drug concentration in human blood to plasma measured after 60 mins by LC-MS/MS analysis; format: ADME, cell-free; summary of the method: as §3
# [12] = Drug uptake in rat Red blood cells at 60 mins by LC-MS/MS analysis; format: ADME, cell-based; conditions: erythrocyte, 1 h; summary of the method: as §3
# [13] = Drug uptake in Beagle dog Red blood cells at 60 mins by LC-MS/MS analysis; format: ADME, cell-based, Canis lupus familiaris; conditions: erythrocyte, 1 h; summary of the method: as §3
# [14] = Drug uptake in human red blood cells at 60 mins by LC-MS/MS analysis; format: ADME, cell-based; conditions: erythrocyte, 1 h; summary of the method: as §3
# Cytochrome P450 2A6 = Cytochrome P450 2A6 (Homo sapiens, UniProt P11509); experiment: Inhibition of CYP2A6 in human liver microsomes using coumarin as substrate assessed as reduction in substrate hydroxylation incubated for 5 mins in presence of beta-NADPH measured by LC-MS/MS analysis; format: ADME, Microsome
# Sequence of Cytochrome P450 2A6 (P11509 whole entry, canonical isoform): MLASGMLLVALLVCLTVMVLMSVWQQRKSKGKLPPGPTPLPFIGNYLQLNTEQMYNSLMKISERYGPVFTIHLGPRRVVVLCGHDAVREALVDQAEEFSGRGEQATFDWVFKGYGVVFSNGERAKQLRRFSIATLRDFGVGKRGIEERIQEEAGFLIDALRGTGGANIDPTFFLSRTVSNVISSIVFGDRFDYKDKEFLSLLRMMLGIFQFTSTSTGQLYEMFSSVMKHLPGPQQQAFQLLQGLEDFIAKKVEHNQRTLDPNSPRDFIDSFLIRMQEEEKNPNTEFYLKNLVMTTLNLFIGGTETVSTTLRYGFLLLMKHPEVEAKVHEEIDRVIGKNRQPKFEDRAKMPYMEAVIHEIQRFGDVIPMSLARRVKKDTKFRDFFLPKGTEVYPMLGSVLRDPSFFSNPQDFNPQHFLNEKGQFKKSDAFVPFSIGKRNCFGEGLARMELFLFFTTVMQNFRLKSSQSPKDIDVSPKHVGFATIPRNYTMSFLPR
# Summary of the method: (§4)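 Pooled human liver microsomes (50 donors) in 100 mM phosphate, pH 7.4, with 2 mM β-NADPH. Protein 0.1 mg/mL (2A6, 2C8, 2C9, 2E1, 3A4) or 0.3 mg/mL (1A2, 2B6, 2C19, 2D6). Test article 0–100 μM final, preincubated ~37 °C 5 or 30 min before isoform-selective substrate. Quenched in methanol with internal standard. Metabolite measured by LC–MS/MS against standard curve. Duplicates, with selective inhibitor positive controls.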
# Cytochrome P450 2E1 [15] = target: T1, Cytochrome P450 2E1 (Homo sapiens, UniProt P05181); experiment: Inhibition of CYP2E1 in human liver microsomes using chlorzoxazone as substrate assessed as reduction in substrate hydroxylation incubated for 5 mins in presence of beta-NADPH measured by LC-MS/MS analysis; format: ADME, Microsome; summary of the method: as §4
# T1 sequence (P05181 whole entry): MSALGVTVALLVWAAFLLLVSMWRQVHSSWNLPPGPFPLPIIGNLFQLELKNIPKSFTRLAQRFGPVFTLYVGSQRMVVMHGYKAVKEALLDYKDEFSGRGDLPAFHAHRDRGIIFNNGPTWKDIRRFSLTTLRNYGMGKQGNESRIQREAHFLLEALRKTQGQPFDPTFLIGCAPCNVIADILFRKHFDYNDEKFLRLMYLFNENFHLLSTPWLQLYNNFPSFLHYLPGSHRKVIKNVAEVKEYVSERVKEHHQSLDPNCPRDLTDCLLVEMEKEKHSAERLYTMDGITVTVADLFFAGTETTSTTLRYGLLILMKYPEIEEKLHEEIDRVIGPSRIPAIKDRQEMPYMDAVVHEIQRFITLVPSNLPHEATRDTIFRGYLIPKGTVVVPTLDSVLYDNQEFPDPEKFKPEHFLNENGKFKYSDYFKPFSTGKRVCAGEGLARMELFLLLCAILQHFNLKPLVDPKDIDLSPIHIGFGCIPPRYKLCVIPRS
# Cytochrome P450 3A4 [16] = target: T2, Cytochrome P450 3A4 (Homo sapiens, UniProt P08684); experiment: Inhibition of CYP3A4 in human liver microsomes using testosterone as substrate assessed as reduction in substrate hydroxylation incubated for 5 mins in presence of beta-NADPH measured by LC-MS/MS analysis; format: ADME, Microsome; summary of the method: as §4
# T2 sequence (P08684 whole entry): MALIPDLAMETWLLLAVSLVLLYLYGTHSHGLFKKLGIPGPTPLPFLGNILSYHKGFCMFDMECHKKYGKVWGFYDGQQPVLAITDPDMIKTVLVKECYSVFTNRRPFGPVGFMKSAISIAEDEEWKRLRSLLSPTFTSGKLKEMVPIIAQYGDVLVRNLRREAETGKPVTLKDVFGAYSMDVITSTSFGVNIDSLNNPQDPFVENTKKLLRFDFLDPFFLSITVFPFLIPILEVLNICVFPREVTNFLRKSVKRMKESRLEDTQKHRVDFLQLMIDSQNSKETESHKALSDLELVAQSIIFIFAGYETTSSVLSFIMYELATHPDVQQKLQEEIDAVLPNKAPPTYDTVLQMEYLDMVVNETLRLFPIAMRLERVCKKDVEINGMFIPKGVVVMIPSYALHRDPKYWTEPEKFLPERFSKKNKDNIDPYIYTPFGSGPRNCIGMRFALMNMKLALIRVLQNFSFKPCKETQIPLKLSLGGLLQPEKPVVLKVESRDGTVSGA
# Cytochrome P450 1A2 = Cytochrome P450 1A2 (Homo sapiens, UniProt P05177); experiment: Inhibition of CYP1A2 in human liver microsomes using as phenacetin substrate assessed as reduction in O-deethylation of phenacetin incubated for 30 mins in presence of beta-NADPH by LC-MS/MS analysis; format: ADME, Microsome; summary of the method: as §4
# Sequence of Cytochrome P450 1A2 (P05177 whole entry): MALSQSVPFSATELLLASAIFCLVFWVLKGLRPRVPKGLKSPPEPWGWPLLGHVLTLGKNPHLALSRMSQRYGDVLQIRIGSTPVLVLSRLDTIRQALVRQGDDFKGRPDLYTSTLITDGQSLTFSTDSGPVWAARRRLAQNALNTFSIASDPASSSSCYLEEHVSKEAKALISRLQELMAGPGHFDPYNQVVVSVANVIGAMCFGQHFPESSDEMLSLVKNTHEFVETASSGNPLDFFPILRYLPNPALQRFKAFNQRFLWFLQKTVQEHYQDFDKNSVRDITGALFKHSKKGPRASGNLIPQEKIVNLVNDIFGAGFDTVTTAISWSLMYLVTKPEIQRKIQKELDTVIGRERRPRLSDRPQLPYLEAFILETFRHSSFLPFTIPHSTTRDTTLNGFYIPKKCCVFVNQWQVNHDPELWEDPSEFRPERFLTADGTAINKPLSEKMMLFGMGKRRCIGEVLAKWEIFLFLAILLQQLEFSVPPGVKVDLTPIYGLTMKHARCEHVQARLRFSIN
# Cytochrome P450 2B6 = Cytochrome P450 2B6 (Homo sapiens, UniProt P20813); experiment: Inhibition of CYP2B6 in human liver microsomes using bupropion as substrate assessed as reduction in substrate hydroxylation incubated for 30 mins in presence of beta-NADPH measured by LC-MS/MS analysis; format: ADME, Microsome; summary of the method: as §4
# Sequence of Cytochrome P450 2B6 (P20813 whole entry): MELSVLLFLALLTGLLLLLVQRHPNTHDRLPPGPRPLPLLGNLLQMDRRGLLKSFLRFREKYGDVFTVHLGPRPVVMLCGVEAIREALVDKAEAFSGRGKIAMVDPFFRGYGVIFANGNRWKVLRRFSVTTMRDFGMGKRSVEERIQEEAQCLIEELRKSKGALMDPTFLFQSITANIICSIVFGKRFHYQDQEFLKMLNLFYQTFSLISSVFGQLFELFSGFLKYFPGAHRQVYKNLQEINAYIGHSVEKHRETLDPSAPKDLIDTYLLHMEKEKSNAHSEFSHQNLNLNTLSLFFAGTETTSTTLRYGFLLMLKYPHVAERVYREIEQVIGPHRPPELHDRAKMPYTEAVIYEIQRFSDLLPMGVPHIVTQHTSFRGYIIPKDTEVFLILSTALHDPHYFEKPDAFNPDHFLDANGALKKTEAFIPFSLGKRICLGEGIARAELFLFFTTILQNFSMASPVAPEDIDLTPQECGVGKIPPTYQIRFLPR
# Cytochrome P450 2C8 = Cytochrome P450 2C8 (Homo sapiens, UniProt P10632); experiment: Inhibition of CYP2C8 in human liver microsomes using paclitaxel as substrate assessed as reduction in substrate hydroxylation incubated for 30 mins in presence of beta-NADPH measured by LC-MS/MS analysis; format: ADME, Microsome; summary of the method: as §4
# Sequence of Cytochrome P450 2C8 (P10632 whole entry): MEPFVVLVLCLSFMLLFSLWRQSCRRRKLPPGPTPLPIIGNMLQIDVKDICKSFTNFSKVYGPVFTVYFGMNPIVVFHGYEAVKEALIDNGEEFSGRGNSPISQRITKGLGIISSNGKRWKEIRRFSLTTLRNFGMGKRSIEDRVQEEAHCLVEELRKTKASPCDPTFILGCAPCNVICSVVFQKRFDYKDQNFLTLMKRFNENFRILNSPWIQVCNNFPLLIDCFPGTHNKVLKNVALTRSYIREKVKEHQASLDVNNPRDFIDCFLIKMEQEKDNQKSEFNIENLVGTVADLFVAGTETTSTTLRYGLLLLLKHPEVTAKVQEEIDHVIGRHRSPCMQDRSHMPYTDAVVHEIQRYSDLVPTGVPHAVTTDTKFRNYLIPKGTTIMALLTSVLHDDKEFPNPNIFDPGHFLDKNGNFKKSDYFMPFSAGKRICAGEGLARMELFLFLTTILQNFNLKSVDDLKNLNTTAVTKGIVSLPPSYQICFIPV
# Cytochrome P450 2C19 = Cytochrome P450 2C19 (Homo sapiens, UniProt P33261); experiment: Inhibition of CYP2C19 in human liver microsomes using (S)-mephenytoin as substrate assessed as reduction in substrate hydroxylation incubated for 30 mins in presence of beta-NADPH measured by LC-MS/MS analysis; format: ADME, Microsome; summary of the method: as §4
# Sequence of Cytochrome P450 2C19 (P33261 whole entry): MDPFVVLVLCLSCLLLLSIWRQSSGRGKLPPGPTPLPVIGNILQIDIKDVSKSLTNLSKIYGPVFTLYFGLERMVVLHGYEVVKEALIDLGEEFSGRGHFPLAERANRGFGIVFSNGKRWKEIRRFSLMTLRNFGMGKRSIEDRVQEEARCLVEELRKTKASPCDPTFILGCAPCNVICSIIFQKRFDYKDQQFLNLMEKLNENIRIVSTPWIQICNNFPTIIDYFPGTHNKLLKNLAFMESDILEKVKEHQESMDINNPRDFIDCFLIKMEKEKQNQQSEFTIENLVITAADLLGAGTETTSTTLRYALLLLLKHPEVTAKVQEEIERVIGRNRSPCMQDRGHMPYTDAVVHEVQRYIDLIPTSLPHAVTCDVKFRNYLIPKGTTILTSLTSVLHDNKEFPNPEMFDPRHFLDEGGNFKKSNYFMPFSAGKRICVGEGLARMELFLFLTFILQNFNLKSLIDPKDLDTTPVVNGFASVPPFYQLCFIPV
# Cytochrome P450 2E1 [17] = target: T1, Cytochrome P450 2E1; experiment: Inhibition of CYP2E1 in human liver microsomes using chlorzoxazone as substrate assessed as reduction in substrate hydroxylation incubated for 30 mins in presence of beta-NADPH measured by LC-MS/MS analysis; format: ADME, Microsome; summary of the method: as §4
# Cytochrome P450 3A4 [18] = target: T2, Cytochrome P450 3A4; experiment: Inhibition of CYP3A4 in human liver microsomes using midazolam as substrate assessed as reduction in substrate hydroxylation incubated for 30 mins in presence of beta-NADPH measured by LC-MS/MS analysis; format: ADME, Microsome; summary of the method: as §4
structure (smiles),measurement,setting,value
NCCCC[C@H](NC(=O)C(NC(=O)[C@H](Cc1c[nH]c2ccccc12)NC(=O)[C@H](CCCCN)NC(=O)[C@H](CCCCN)NC(=O)[C@H](Cc1c[nH]c2ccccc12)NC(=O)[C@H](Cc1c[nH]c2ccccc12)NC(=O)[C@H](CCCCN)NC(=O)[C@@H](N)CCCCN)C(c1ccccc1)c1ccccc1)C(N)=O (stereo partly drawn) (H-KKWWKKW[ξDip]K-NH2),EC50 at 1 h,[1],> 695 µM
same,hepatocyte CLint at 1 µM,[2],22 µL/min/1e6 cells
same,hepatocyte CLint at 1 µM,[3],20 µL/min/1e6 cells
same,Drug recovery,[4],131 ng/mL
same,fraction unbound at 20 h,[5],> 0.08
same,fraction unbound at 20 h,[6],> 0.2
same,fraction unbound at 20 h,[7],> 0.25
same,half-life,[8],2.67 h
same,blood plasma ratio at 1 h,[9],1.03
same,blood plasma ratio at 1 h,[10],2.19
same,blood plasma ratio at 1 h,[11],0.76
same,Drug uptake,[12],44%
same,Drug uptake,[13],76%
same,Drug uptake,[14],27%
same,IC50,Cytochrome P450 2A6,7 µM
same,IC50,Cytochrome P450 2E1 [15],30.9 µM
same,IC50,Cytochrome P450 3A4 [16],9.3 µM
same,IC50,Cytochrome P450 1A2,> 100 µM
same,IC50,Cytochrome P450 2B6,18.6 µM
same,IC50,Cytochrome P450 2C8,7.9 µM
same,IC50,Cytochrome P450 2C19,> 100 µM
same,IC50,Cytochrome P450 2E1 [17],30 µM
same,IC50,Cytochrome P450 3A4 [18],63.7 µM
